Measured values taken from ChEMBL document CHEMBL3808369, “Identification of Cyproheptadine as an Inhibitor of SET Domain Containing Lysine Methyltransferase 7/9 (Set7/9) That Regulates Estrogen-Dependent Transcription” (J Med Chem, 2016).
The source made the active and inactive calls.

How the values were obtained:
[1] = molecular target: T1, Histone-lysine N-methyltransferase SETD7 (Homo sapiens) (UniProt Q8WTS6); assay: Inhibition of recombinant his-tagged Set7/9 (unknown origin) expressed in Escherichia coli BL21 (DE3) using GST-fused histone H3 (1 to 57 residues) as substrate preincubated for 1 hr followed by substrate addition measured after 1 hr by Western blot analysis
T1 sequence (whole entry): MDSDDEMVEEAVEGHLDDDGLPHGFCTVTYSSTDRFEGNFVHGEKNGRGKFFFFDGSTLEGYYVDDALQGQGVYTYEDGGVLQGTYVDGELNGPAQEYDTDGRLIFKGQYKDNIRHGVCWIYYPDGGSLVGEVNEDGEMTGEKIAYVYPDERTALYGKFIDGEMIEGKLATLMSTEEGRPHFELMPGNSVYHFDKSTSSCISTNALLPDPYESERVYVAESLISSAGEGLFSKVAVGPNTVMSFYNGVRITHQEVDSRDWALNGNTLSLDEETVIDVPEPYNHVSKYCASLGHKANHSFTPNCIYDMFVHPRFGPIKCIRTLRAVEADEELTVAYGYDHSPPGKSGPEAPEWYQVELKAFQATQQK
Procedure, shortened: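 His-Set7/9 (0.2 μg/μL) preincubated with or without inhibitor in HMT buffer for 1 h. Then 1 mM SAM and 0.01 μg/μL GST-histone H3 (1−57) were added and incubated 1 h at 37 °C. Reactions were stopped in SDS loading buffer and immunoblotted with an anti-H3K4me1 antibody.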

[2] = molecular target: T2, Histone-lysine N-methyltransferase EHMT2 (Homo sapiens) (UniProt Q96KQ7); assay: Inhibition of G9a (unknown origin) by ELISA
T2 sequence (whole entry): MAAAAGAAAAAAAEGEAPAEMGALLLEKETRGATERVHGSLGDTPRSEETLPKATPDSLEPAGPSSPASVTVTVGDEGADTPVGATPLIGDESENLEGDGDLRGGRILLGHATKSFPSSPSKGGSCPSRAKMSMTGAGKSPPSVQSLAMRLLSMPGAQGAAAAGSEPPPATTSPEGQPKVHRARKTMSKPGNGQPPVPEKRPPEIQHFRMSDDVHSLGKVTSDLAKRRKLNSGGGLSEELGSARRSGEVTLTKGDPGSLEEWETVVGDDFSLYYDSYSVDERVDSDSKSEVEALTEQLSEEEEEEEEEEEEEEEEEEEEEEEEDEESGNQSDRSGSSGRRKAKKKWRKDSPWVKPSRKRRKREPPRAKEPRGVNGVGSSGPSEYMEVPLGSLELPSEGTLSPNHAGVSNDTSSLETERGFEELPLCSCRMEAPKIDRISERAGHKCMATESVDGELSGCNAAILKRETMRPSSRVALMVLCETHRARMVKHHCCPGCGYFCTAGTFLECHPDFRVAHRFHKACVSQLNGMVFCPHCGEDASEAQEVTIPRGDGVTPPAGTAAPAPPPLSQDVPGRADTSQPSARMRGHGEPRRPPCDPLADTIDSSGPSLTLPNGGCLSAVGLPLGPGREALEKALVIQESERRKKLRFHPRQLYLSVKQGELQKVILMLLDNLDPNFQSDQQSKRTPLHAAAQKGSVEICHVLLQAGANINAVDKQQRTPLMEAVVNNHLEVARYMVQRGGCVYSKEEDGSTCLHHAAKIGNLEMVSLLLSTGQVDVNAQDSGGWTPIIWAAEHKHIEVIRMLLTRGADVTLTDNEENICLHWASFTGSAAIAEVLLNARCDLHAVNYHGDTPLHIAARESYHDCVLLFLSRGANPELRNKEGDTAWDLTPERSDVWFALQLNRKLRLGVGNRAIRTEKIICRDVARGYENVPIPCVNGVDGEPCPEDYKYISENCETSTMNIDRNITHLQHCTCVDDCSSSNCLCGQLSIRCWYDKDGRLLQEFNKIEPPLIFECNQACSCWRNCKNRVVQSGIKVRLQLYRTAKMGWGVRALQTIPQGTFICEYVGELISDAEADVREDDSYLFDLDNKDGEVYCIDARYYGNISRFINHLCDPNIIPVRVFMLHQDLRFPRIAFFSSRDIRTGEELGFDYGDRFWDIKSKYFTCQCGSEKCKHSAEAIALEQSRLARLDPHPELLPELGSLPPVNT

[3] = molecular target: T1, Histone-lysine N-methyltransferase SETD7 (Homo sapiens); assay: Inhibition of Set7/9 in human MCF7 cells assessed as suppression of beta-estradiol-induced cell viability incubated for 4 days by haemocytometer; type: cell-based
Procedure, shortened: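 MCF7 cells (1.5 × 10^4 per well) switched to estrogen-free medium after 24 h. Drug added with or without 10 nM β-estradiol, 4 days' incubation. Cells counted by hemocytometer. Four independent assays.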

[4] = molecular target: T2, Histone-lysine N-methyltransferase EHMT2 (Homo sapiens); assay: Inhibition of G9a (unknown origin) by AlphaELISA

Measured: inhibition

CN1CCC(=C2c3ccccc3C=Cc3ccccc32)CC1 [CYPROHEPTADINE]
active: [1] | [2] | [3] Dose-dependent effect | [4]
